Experimental data gathered from unrelated publications.
Lines come from different studies, so protocols differ.
Target: Dual specificity tyrosine-phosphorylation-regulated kinase 1B (DYRK1B, Homo sapiens, UniProt Q9Y463)
Method: competition with immobilised ligand

Structure (SMILES) | test | conditions | remaining binding [%]
N#Cc1ccccc1CSc1nnc2c(n1)[nH]c1ccccc12 | binding | 10 µM | 74
O=C(c1ccc(Nc2ncc(Cl)c(-c3cc4ccccc4s3)n2)cc1)N1CCC(N2CCCC2)CC1 | binding | 1 µM | 18
CCN1CCN(Cc2ccc(C(=O)Nc3ccc(C)c(Oc4ccc5c(c4)CC(=O)N5)c3)cc2C(F)(F)F)CC1 | binding | 1 µM | 95
O=C(NCC1CCOCC1)c1n[nH]cc1NC(=O)c1c(F)cccc1F | binding | 1 µM | 10
COC(=O)Nc1nc2ccc(C(=O)c3ccccc3)cc2[nH]1 | cell-free assay | 10 µM | 5.6
COc1cnc(Nc2cccc(S(N)(=O)=O)c2)nc1N1CCN(c2ccccc2)C(=O)C1 | binding | 1 µM | 91
CNCc1ccccc1-c1csc([C@H](C)Nc2nc(C)nc3cc(OC)c(OC)cc23)c1 | cell-free assay | 1 µM | 55
CN(CCCC(F)(F)F)c1nccc(-c2cnn3ncccc23)n1 | binding | 1 µM | 39
COc1ccc2c(c1)O[C@@H](c1ccc(OC)c(OC)c1)C[C@H]2NC(=O)C1(c2ccc3c(c2)OC(F)(F)O3)CC1 | cell-free assay | 1 µM | 100
O=C(c1ccc(Nc2nccc(-c3cc4ccccc4s3)n2)cc1)N1CCC(N2CCCC2)CC1 | binding | 1 µM | 99
CNC(=O)[C@@H]1CC[C@@H](n2c(-c3ccc4cnccc4c3)nc3ccc(C(=O)NCc4cccc(C(N)=O)c4)cc32)C1 | binding | 1 µM | 45
Cc1cc(-n2nc(Cc3cc(F)cc(C(F)(F)F)c3)nc2C)ccc1C(N)=O | cell-free assay | 1 µM | 100
Nc1ncc2c(n1)-c1c([nH]c3ccc(C#CC4CC4)cc13)CCCC2 | binding | 1 µM | 77
O=C(N[C@H]1CCCCC/C=C\C2C[C@@]2(C(=O)O)NC(=O)[C@@H]2C[C@@H](Oc3ccncc3)CN2C1=O)OC1CCCC1 (stereo partly drawn) | cell-free assay | 1 µM | 46
Cc1cnc(Nc2ccc(C(=O)N3CCC(N4CCCC4)CC3)cc2)nc1-c1cc2ccccc2s1 | binding | 1 µM | 43
